In ChEMBL document CHEMBL1140019, “Primary amides as selective inhibitors of cathepsin K” (Bioorg Med Chem Lett, 2007):

Assays:
Cathepsin K = Cathepsin K (Homo sapiens, UniProt P43235); assay: Inhibition of humanized rabbit cathepsin K
How it was run: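 IC50 was measured against the humanized rabbit enzyme and is the mean of at least four independent titrations, reported with SEM.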

Cathepsin B = Cathepsin B (Homo sapiens, UniProt P07858); assay: Inhibition of human cathepsin B
Procathepsin L = Procathepsin L (Homo sapiens, UniProt P07711); assay: Inhibition of human cathepsin L
Cathepsin S = Cathepsin S (Homo sapiens, UniProt P25774); assay: Inhibition of human cathepsin S
Cathepsin S, sequence (P25774 whole entry): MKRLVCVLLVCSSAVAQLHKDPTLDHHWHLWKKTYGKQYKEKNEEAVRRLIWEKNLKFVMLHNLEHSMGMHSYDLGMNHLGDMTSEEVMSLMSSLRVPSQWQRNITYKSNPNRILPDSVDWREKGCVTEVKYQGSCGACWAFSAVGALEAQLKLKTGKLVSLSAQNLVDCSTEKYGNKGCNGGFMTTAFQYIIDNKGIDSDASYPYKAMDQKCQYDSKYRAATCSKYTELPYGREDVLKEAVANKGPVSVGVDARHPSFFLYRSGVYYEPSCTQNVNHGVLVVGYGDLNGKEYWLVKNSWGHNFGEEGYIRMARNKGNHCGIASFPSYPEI

Procathepsin L, sequence (P07711 whole entry): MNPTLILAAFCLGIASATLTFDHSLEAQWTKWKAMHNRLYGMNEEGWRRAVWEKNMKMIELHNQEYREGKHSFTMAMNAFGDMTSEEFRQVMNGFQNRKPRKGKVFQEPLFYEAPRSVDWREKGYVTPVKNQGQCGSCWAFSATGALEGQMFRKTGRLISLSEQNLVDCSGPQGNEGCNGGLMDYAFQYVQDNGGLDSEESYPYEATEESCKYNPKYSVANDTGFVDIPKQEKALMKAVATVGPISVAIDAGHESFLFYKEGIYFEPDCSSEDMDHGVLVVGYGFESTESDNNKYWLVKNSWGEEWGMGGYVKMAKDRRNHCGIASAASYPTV

With CSCC[C@H](NC(=O)[C@H](CC(C)C)N[C@@H](c1ccc(-c2ccc(S(C)(=O)=O)cc2)cc1)C(F)(F)F)C(=O)N(C)C as the compound, how does the IC50 (Cathepsin K) read?
Its IC50 is 1050 nM.

CSCC[C@H](NC(=O)[C@H](CC(C)C)N[C@@H](c1ccc(-c2ccc(S(C)(=O)=O)cc2)cc1)C(F)(F)F)C(=O)O was tested. Which IC50 (Cathepsin K) did it give?
Its IC50 is 120 nM.

For CC(C)C[C@H](N[C@@H](c1ccc(-c2ccc(S(C)(=O)=O)cc2)cc1)C(F)(F)F)C(=O)NCC(N)=O, which IC50 (Cathepsin K) is on record?
The IC50 was 238 nM.

And the IC50 (Cathepsin B)?
Its IC50 is over 100000 nM.

What about the IC50 (Procathepsin L) of the same compound?
Its IC50 is 63100 nM.

What about the IC50 (Cathepsin S) of the same compound?
Its IC50 is 41100 nM.

For CSC[C@H](NC(=O)[C@H](CC(C)C)N[C@@H](c1ccc(-c2ccc(S(C)(=O)=O)cc2)cc1)C(F)(F)F)C(N)=O, which IC50 (Cathepsin K) is on record?
The IC50 was 66 nM.

How did the IC50 (Cathepsin K) turn out when CC(C)C[C@H](N[C@@H](c1ccc(-c2ccc(S(C)(=O)=O)cc2)cc1)C(F)(F)F)C(=O)N[C@@H](CCS(C)(=O)=O)C(N)=O was run?
Its IC50 is 151 nM.

How did the IC50 (Cathepsin K) turn out when CC(C)C[C@H](N[C@@H](c1ccc(-c2ccc(S(C)(=O)=O)cc2)cc1)C(F)(F)F)C(=O)N[C@@H](Cc1ccccc1)C(N)=O was run?
The IC50 was 10 nM.

What about the IC50 (Cathepsin B) of the same compound?
The IC50 was over 100000 nM.

What about the IC50 (Procathepsin L) of the same compound?
The IC50 was 17000 nM.

And the IC50 (Cathepsin S)?
The IC50 was 66700 nM.

CC(C)C[C@H](N[C@@H](c1ccc(-c2ccc(S(C)(=O)=O)cc2)cc1)C(F)(F)F)C(=O)N[C@H](Cc1ccccc1)C(N)=O was tested. Which IC50 (Cathepsin K) did it give?
Its IC50 is 6070 nM.

CSCC[C@H](NC(=O)[C@H](CC(C)C)N[C@@H](c1ccc(-c2ccc(S(C)(=O)=O)cc2)cc1)C(F)(F)F)C(N)=O was tested. Which IC50 (Cathepsin K) did it give?
Its IC50 is 13 nM.

What about the IC50 (Cathepsin B) of the same compound?
Its IC50 is over 100000 nM.

And the IC50 (Procathepsin L)?
Its IC50 is 55700 nM.

What about the IC50 (Cathepsin S) of the same compound?
The IC50 was 76900 nM.

With CSCC[C@H](NC(=O)[C@H](CC(C)C)N[C@@H](c1ccc(-c2ccc(S(C)(=O)=O)cc2)cc1)C(F)(F)F)C(=O)NCc1ccccc1 as the compound, how does the IC50 (Cathepsin K) read?
Its IC50 is 87 nM.

Which IC50 (Cathepsin K) does the source give for CNC(=O)[C@H](CCSC)NC(=O)[C@H](CC(C)C)N[C@@H](c1ccc(-c2ccc(S(C)(=O)=O)cc2)cc1)C(F)(F)F here?
The IC50 was 67 nM.

With CC(C)C[C@H](N[C@@H](c1ccc(-c2ccc(S(C)(=O)=O)cc2)cc1)C(F)(F)F)C(=O)N[C@@H](C)C(N)=O as the compound, how does the IC50 (Cathepsin K) read?
The IC50 was 174 nM.

CSCC[C@@H](C#N)NC(=O)[C@H](CC(C)C)N[C@@H](c1ccc(-c2ccc(S(C)(=O)=O)cc2)cc1)C(F)(F)F was tested. Which IC50 (Cathepsin K) did it give?
The IC50 was 0.2 nM.

Which IC50 (Cathepsin K) does the source give for CC(C)C[C@H](N[C@@H](c1ccc(-c2ccc(S(C)(=O)=O)cc2)cc1)C(F)(F)F)C(=O)N[C@@H](CCc1ccccc1)C(N)=O here?
Its IC50 is 273 nM.

Which IC50 (Cathepsin K) does the source give for CC(C)C[C@H](N[C@@H](c1ccc(-c2ccc(S(C)(=O)=O)cc2)cc1)C(F)(F)F)C(=O)N[C@@H](C)C#N here?
The IC50 was 0.9 nM.

For CC(C)C[C@H](N[C@@H](c1ccc(-c2ccc(S(C)(=O)=O)cc2)cc1)C(F)(F)F)C(=O)NCC#N, which IC50 (Cathepsin K) is on record?
The IC50 was 0.2 nM.

For CC(C)C[C@H](N[C@@H](c1ccc(-c2ccc(S(C)(=O)=O)cc2)cc1)C(F)(F)F)C(=O)N[C@H](C#N)Cc1ccccc1, which IC50 (Cathepsin K) is on record?
Its IC50 is 0.6 nM.

CC(C)C[C@H](N[C@@H](c1ccc(-c2ccc(S(C)(=O)=O)cc2)cc1)C(F)(F)F)C(=O)N[C@@H](CS(C)(=O)=O)C(N)=O was tested. Which IC50 (Cathepsin K) did it give?
The IC50 was 109 nM.

COC(=O)[C@H](CCSC)NC(=O)[C@H](CC(C)C)N[C@@H](c1ccc(-c2ccc(S(C)(=O)=O)cc2)cc1)C(F)(F)F was tested. Which IC50 (Cathepsin K) did it give?
The IC50 was 27 nM.

Which IC50 (Cathepsin K) does the source give for CSCC[C@H](NC(=O)[C@H](CC(C)C)N[C@@H](c1ccc(-c2ccc(S(C)(=O)=O)cc2)cc1)C(F)(F)F)C(C)=O here?
The IC50 was 41 nM.

For CSCC[C@H](NC(=O)[C@H](CC(C)C)N[C@@H](c1ccc(-c2ccc(S(C)(=O)=O)cc2)cc1)C(F)(F)F)C(=O)NS(C)(=O)=O, which IC50 (Cathepsin K) is on record?
The IC50 was 238 nM.

How did the IC50 (Cathepsin K) turn out when CSCC[C@H](NC(=O)[C@H](CC(C)C)N[C@@H](c1ccc(-c2ccc(S(C)(=O)=O)cc2)cc1)C(F)(F)F)C(=O)NCC(F)(F)F was run?
The IC50 was 277 nM.
